GASC1 inh: KDM4C (human) demethylase inhibition; Q9H3R0; AID 720574; GST-KDM4C 2-372, H3K9me3 peptide, LANCE TR-FRET; inhibition, % at 12.5 µM; 96,000 tested, 0.15% active;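 active = mean replicate inhibition above about 25%, with at least 55% of replicates also reaching it, limit read from the data, passing the limit was not always enough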
Target sequence (Q9H3R0 2-372 limits assumed): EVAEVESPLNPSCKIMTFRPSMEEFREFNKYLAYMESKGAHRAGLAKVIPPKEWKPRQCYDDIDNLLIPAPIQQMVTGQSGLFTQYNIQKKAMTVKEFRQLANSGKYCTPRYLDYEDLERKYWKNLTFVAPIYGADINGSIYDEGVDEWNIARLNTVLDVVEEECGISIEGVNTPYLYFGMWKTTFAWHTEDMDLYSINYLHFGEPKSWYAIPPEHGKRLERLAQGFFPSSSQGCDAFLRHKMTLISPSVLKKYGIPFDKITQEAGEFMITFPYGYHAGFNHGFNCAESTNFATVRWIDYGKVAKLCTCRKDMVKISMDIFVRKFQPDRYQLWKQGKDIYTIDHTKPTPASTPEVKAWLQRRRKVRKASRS
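reagent = H3K9me3 peptide substrate, Fe(II), 2-oxoglutarate | system = GST-tagged GASC-1 (JMJD2C) catalytic fragment, aa 2-372 | amount = enzyme final amount 10 nM | read-out = Fall in 671/618 emission ratio as inhibition | medium = HEPES buffer, pH 7.5, plus ascorbate | schedule = 30 min reaction, 60 min detection, RT | measured by = LANCE TR-FRET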
Pf Dd2 inh: P. falciparum Dd2 growth inhibition; SYBR Green, 72 h; hits give low values; activity change, % at 10 µM; 94,000 tested, 2.3% active; in the data active = activity change below about -80%
T cruzi growth: T. cruzi proliferation inhibition. 77,000 tested, 5.9% active. T. cruzi beta-gal in NIH3T3, GalScreen luminescence, 90 h. inhibition, % at 8.34 µM;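 active = mean inhibition above about 93%, with at least 55% of replicates each passing it, limit read from the data, passing the limit was not always enough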
IDH1 mut inh: IDH1 R132H (human) inhibition. IDH1 R132H reductase, diaphorase/resazurin fluorescence, 60 min. inhibition, % at 10 µM. AID 624101. 70,000 tested, 0.18% active; in the data active = inhibition above about 34%;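 note: 0% = DMSO and 100% = no enzyme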
An asterisk follows results filed as active; x = no result shown. Rows were chosen to be rich in hits. Some 5.9% of all compounds tested hit in one or more screens of this group.

SMILES	GASC1 inh	Pf Dd2 inh	T cruzi growth	IDH1 mut inh
C[C@@H]1CN([C@H](C)CO)C(=O)c2cccc(NC(=O)CCCCCC(=O)Nc3ccccc3N)c2O[C@@H]1CN(C)Cc1ccc(Cl)c(Cl)c1	1.4	-91.3*	x	x
O=C(O)CCCCCC(=O)N/N=C/c1cc(Br)ccc1O	x	x	x	0.3
COc1ccc(CN(C)C[C@@H]2Oc3ccc(NC(=O)CCCCCC(=O)Nc4ccccc4N)cc3CC(=O)N([C@@H](C)CO)C[C@@H]2C)cc1	1.6	-86.5*	x	x
COc1ccc(/C=N/NC(=O)CCCCCC(=O)NO)cc1O	x	x	x	-0.7
Cc1cc(C)c(NC(=O)CSc2nncc3ccccc23)c([N+](=O)[O-])c1	x	x	x	-0.7
C[C@@H]1CN([C@@H](C)CO)C(=O)c2cccc(NC(=O)CCCCCC(=O)Nc3ccccc3N)c2O[C@@H]1CN(C)C(=O)Nc1ccc(F)cc1	-1.1	-86.4*	x	x
COc1ccc2c3c([nH]c2c1)[C@@H](CO)N(Cc1cccc(F)c1)CC31CCN(C(C)=O)CC1	-1.6	-93.3*	x	x
C=CCNC(=O)[C@@H]1[C@H]2C(=O)O[C@H](c3ccccc3)[C@H](c3ccccc3)N2[C@H](c2ccc(O)cc2)[C@@]12C(=O)Nc1ccccc12	x	x	x	0.3
O=C(c1ccccc1)c1cc(Br)ccc1NC(=O)C1CC=CCC1C(=O)O (configuration not stated)	x	x	x	-0.2
O=C(C[C@@H]1C[C@H]2c3cc(NC(=O)NC4CCCCC4)ccc3O[C@H]2[C@H](CO)O1)NCc1ccccn1	87.9*	-43.7	x	101.5*
C[C@H]1CN([C@@H](C)CO)C(=O)c2cc(C#Cc3cccc(F)c3)cnc2O[C@H]1CN(C)C(=O)C1CCCCC1	0.8	-72.5	99.1	-0.3
C[C@H](CO)N1C[C@H](C)[C@@H](CN(C)C(=O)Nc2ccc(C(F)(F)F)cc2)OCCCC[C@H](C)Oc2ccc(NC(=O)Nc3ccc(F)cc3)cc2C1=O	-3.4	-38.4	118.9*	0.9
Cc1ccc(S(=O)(=O)N(C)C[C@H]2OCCCC[C@@H](C)Oc3ccc(NS(=O)(=O)c4cccs4)cc3C(=O)N([C@H](C)CO)C[C@@H]2C)cc1	0.5	-15.9	46.2	-1.2
CO[C@@H]1CN(C)C(=O)c2cc(NC(=O)C3CC3)ccc2OC[C@H](C)N(Cc2cc(F)ccc2F)C[C@@H]1C	1.0	-71.2	61.1	0.1
COc1cc([N+](=O)[O-])ccc1NC(=O)CN(C)S(=O)(=O)c1ccc2ccccc2c1	x	x	x	0.2
CCOC(=O)c1ccc(COc2ccc(-c3cnc4ccccc4n3)cc2)o1	x	x	x	0.0
CC(C)C#Cc1ccc2c(c1)O[C@H](CN(C)C(=O)c1cccnc1)[C@@H](C)CN([C@H](C)CO)S2(=O)=O	2.9	-11.7	91.7	-0.1
CC(C)c1cn(CC[C@@H]2CC[C@H](N)[C@@H](CO)O2)nn1	38.3*	21.0	-16.4	0.9
Cc1cc(C)c(NC(=O)CN(C)S(=O)(=O)c2ccc(Br)cc2)c(C)c1	x	x	x	-0.1
Cc1ccc(S(=O)(=O)N(C)C[C@@H]2OCCCC[C@H](C)Oc3ccc(NC(=O)Nc4ccccc4)cc3C(=O)N([C@H](C)CO)C[C@H]2C)cc1	0.5	-89.9*	73.7	x
O=C(Nc1ccccc1)N1C[C@@H]2N[C@H](C1)[C@@H]2c1ccc(/C=C/c2ccccc2)cc1	-3.2	-89.4*	x	x
COc1ccccc1C#Cc1ccc([C@H]2[C@@H](C#N)N(C(=O)C3CCC3)[C@H]2CO)cc1	-0.9	-90.3*	93.7	x
COCC(=O)N1CCCCN2[C@H](C1)[C@@H](c1ccc(-c3ccc(F)cc3)cc1)[C@@H]2CO	-0.4	9.2	80.6	x
C[C@@H]1CCCCO[C@H](CN(C)C(=O)Nc2ccc3c(c2)OCO3)[C@H](C)CN([C@H](C)CO)C(=O)c2cc(NC(=O)Nc3ccc(C(F)(F)F)cc3)ccc2O1	0.1	-88.6*	93.4	0.5
C/C=C/c1ccc2c(c1)O[C@H](CN(C)Cc1ccncc1)[C@H](C)CN([C@@H](C)CO)S2(=O)=O	0.6	-12.2	78.7	-7.3
C[C@H]1CN([C@@H](C)CO)C(=O)c2c(c3ccccc3n2C)-c2ccccc2CO[C@@H]1CN(C)Cc1cccc(O)c1	-1.5	-88.5*	x	x
COc1cc(CN2C[C@@H]3N[C@H](C2)C3c2ccc(-c3ccncc3)cc2)cc(OC)c1 (some centres not stated)	0.0	-80.9*	x	x
CN1c2ccc(-c3ccccc3F)cc2[C@@H]2[C@@H](CCN2C(=O)c2cccc(F)c2)[C@@H]1CO	-4.7	-48.0	75.9	x
